The record followed here is ChEMBL document CHEMBL2424622, “Development of amino-pyrimidine inhibitors of c-Jun N-terminal kinase (JNK): kinase profiling guided optimization of a 1,2,3-benzotriazole lead” (Bioorg Med Chem Lett, 2013).

SMILES strings stand for the structures.

Experiment [1] has as its target T1, Serine/threonine-protein kinase tousled-like 1 (Homo sapiens) (UniProt Q9UKI8).
T1 sequence (whole entry): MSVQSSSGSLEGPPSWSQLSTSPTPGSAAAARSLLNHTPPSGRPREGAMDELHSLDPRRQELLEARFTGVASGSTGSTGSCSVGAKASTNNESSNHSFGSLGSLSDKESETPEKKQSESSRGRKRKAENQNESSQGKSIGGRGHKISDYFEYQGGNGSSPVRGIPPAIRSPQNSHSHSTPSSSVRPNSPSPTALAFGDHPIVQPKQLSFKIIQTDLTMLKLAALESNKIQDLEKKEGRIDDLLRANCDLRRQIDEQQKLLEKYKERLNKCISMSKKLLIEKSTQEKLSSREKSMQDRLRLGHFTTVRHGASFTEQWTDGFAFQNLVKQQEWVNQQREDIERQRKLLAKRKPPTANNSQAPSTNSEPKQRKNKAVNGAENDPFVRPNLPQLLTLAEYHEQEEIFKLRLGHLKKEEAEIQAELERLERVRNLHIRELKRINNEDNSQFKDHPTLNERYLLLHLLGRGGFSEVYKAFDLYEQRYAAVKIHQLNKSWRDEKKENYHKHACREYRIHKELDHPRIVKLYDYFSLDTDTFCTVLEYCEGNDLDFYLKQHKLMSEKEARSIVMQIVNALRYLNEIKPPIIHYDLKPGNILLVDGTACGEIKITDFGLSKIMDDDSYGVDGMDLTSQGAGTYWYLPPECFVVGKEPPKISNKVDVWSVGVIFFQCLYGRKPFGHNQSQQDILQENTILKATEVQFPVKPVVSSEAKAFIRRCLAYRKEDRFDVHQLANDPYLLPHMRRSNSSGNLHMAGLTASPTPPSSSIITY
The experiment in a line: Competitive binding affinity to TLK1 (unknown origin) at 10 uM in presence of ATP relative to control.

The test system of experiment [2] is Tyrosine-protein kinase ABL1 (Homo sapiens), P00519 [T315I]. The experiment is described as follows: Competitive binding affinity to ABL1 T315I mutant (unknown origin) at 10 uM in presence of ATP relative to control. Put shortly:
(§1)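 In vitro ATP-site competition binding assay across a diverse panel of 128 kinases, with each compound tested at a single concentration. Kinase binding is expressed relative to control.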

For experiment [3], the target named is RAC-gamma serine/threonine-protein kinase (Homo sapiens) (UniProt Q9Y243). The experiment is described as follows: Competitive binding affinity to AKT3 (unknown origin) at 10 uM in presence of ATP relative to control.
The target of experiment [4] is BDNF/NT-3 growth factors receptor (Homo sapiens) (UniProt Q16620). The experiment in a line: Competitive binding affinity to TRKB (unknown origin) at 10 uM in presence of ATP relative to control.
Experiment [5] deals with T2, Serine/threonine-protein kinase STK11 (Homo sapiens) (UniProt Q15831).
T2 sequence (whole entry): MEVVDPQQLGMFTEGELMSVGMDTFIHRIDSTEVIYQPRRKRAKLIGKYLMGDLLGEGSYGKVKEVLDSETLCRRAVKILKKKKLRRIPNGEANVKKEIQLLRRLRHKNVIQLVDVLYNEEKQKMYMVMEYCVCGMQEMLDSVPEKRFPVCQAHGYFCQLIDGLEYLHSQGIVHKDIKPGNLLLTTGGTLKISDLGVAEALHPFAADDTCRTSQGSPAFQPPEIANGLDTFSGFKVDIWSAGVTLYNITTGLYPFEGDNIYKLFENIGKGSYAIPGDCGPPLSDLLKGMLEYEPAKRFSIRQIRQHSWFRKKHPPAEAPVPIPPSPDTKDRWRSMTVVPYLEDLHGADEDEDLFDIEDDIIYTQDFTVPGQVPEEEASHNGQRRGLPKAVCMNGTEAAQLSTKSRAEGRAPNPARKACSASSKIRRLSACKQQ
The experiment is described as follows: Competitive binding affinity to LKB1 (unknown origin) at 10 uM in presence of ATP relative to control. Put shortly:
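In vitro ATP-site competition binding assay, part of profiling against a diverse panel of 128 kinases. Each compound was tested at a single concentration of 10 µM. Kinome selectivity was summarized as S15 selectivity scores.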

Experiment [6] deals with Cyclin-dependent kinase 2 (Homo sapiens) (UniProt P24941). The experiment is described as follows: Competitive binding affinity to CDK2 (unknown origin) at 10 uM in presence of ATP relative to control. Summed up:
as §1

The target in experiment [7] is Serine/threonine-protein kinase SIK1 (Homo sapiens) (UniProt P57059). The experiment is described as follows: Competitive binding affinity to SNF1LK (unknown origin) at 10 uM in presence of ATP relative to control.
Experiment [8] concerns the target T3, Serine/threonine-protein kinase Nek5 (Homo sapiens) (UniProt Q6P3R8).
T3 sequence (whole entry): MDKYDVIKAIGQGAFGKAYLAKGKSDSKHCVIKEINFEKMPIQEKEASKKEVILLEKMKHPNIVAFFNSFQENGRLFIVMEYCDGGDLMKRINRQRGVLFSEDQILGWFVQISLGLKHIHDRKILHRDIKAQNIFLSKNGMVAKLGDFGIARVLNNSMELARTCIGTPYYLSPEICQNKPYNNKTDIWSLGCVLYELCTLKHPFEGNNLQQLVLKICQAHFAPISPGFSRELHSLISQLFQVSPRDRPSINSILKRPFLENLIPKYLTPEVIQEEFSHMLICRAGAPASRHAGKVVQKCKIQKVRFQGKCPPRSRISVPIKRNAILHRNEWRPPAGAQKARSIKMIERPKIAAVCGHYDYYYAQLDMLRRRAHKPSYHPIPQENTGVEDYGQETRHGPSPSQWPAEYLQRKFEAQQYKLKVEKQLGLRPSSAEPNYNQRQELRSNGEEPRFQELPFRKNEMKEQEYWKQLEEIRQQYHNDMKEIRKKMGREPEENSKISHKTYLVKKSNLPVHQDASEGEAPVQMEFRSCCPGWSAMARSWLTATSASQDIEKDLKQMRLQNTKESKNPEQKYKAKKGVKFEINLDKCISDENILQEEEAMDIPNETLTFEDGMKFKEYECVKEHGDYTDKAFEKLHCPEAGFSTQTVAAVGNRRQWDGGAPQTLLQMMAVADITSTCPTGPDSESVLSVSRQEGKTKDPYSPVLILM
The experiment is described as follows: Competitive binding affinity to NEK5 (unknown origin) at 10 uM in presence of ATP relative to control.

For experiment [9], the target named is Tyrosine-protein kinase Srms (Homo sapiens) (UniProt Q9H3Y6). The experiment in a line: Competitive binding affinity to SRMS (unknown origin) at 10 uM in presence of ATP relative to control.
Tyrosine-protein kinase Srms (Homo sapiens), sequence (Q9H3Y6 whole entry): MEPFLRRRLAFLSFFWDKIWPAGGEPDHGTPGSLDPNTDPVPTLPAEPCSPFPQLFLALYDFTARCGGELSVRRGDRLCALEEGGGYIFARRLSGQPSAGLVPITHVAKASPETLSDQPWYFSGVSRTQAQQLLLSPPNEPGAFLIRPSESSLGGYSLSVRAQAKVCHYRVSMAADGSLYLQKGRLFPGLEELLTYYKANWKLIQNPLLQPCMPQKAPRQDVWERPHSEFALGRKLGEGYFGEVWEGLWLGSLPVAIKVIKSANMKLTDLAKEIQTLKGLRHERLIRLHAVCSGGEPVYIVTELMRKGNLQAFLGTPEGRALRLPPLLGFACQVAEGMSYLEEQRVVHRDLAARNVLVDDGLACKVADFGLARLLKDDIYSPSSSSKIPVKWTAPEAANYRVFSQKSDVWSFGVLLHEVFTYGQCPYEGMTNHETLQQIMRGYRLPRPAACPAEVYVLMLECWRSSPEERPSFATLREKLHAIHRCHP

RAC-gamma serine/threonine-protein kinase (Homo sapiens), sequence (Q9Y243 whole entry): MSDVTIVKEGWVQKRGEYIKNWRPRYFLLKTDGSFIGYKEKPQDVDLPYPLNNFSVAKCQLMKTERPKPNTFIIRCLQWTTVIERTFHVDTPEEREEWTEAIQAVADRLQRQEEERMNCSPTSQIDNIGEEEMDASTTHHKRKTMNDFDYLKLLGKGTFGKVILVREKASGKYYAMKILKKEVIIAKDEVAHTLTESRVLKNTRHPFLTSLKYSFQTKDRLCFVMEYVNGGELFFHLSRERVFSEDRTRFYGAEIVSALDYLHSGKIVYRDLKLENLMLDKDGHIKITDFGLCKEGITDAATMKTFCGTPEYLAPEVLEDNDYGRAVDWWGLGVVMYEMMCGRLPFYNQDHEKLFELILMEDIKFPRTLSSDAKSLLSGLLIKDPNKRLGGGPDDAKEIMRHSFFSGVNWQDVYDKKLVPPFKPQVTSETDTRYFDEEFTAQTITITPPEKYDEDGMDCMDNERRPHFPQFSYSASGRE
Serine/threonine-protein kinase SIK1 (Homo sapiens), sequence (P57059 whole entry): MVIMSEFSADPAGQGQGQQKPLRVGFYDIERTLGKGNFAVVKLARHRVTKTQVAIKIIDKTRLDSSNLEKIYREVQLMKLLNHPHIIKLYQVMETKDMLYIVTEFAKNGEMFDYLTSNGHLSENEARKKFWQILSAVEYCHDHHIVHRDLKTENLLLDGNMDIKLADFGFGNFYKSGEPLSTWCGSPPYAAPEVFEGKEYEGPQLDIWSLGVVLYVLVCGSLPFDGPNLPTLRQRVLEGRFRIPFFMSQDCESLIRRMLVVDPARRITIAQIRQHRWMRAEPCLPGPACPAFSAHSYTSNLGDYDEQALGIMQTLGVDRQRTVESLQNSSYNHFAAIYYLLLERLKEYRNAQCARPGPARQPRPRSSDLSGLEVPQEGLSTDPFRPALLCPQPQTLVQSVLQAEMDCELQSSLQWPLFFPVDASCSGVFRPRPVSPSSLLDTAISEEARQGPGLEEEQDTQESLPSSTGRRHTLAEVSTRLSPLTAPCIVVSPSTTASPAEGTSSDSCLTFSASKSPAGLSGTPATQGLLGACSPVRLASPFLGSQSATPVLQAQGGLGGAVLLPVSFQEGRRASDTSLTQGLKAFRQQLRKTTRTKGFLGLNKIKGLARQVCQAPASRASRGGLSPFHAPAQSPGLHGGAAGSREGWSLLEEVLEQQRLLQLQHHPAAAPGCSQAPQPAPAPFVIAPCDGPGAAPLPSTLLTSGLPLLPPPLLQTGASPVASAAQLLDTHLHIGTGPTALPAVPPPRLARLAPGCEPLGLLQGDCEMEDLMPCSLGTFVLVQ
BDNF/NT-3 growth factors receptor (Homo sapiens), sequence (Q16620 32-822 limits assumed): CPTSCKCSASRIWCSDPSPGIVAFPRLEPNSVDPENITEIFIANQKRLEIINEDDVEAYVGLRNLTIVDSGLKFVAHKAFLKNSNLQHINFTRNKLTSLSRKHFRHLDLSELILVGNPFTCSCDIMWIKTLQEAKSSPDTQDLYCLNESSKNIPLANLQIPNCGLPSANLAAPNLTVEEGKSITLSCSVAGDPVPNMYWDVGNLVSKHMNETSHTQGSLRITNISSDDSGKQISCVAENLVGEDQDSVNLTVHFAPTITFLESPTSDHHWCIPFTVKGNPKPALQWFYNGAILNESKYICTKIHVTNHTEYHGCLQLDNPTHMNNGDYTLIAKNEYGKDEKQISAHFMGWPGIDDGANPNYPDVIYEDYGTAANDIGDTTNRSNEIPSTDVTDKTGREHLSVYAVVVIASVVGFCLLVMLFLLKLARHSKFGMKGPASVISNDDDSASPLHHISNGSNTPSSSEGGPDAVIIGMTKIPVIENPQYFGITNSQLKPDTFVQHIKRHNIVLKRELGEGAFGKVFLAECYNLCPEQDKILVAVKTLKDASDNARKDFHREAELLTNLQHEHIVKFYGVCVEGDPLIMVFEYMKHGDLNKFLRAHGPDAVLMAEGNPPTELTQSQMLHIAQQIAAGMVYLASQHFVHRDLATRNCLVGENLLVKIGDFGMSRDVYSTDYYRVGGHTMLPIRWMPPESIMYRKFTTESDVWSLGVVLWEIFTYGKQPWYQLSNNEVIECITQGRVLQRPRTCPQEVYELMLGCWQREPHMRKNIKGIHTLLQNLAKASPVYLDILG

What is called inhibition is the relative decrease from the control value, in per cent. As to `O[C@H]1CC[C@H](Nc2nccc(-c3n[nH]c4ccccc34)n2)CC1`, the inhibition is 90% in [1]; 96% in experiment [2]; < 50% in experiment [3]; 100% in experiment [4]; 75% in experiment [5]; 100% in [6].
`O[C@H]1CC[C@H](Nc2nccc(-n3ccc4ccccc43)n2)CC1`: the inhibition in experiment [7], in experiment [8], in [9], in experiment [1], in experiment [2] and in [3] was < 50% each time. Further, the inhibition is < 50% in experiment [4], < 50% in experiment [5] and 90% in experiment [6].
Consider `O[C@H]1CC[C@H](Nc2nccc(-n3ncc4ccccc43)n2)CC1`, for which the inhibition in [7] was < 50%; in experiment [8], 71%; in [9], < 50%; in experiment [1] it was < 50%; in experiment [2], < 50%; in experiment [3], < 50%. For the same molecule, the inhibition is < 50% in experiment [4], < 50% in experiment [5] and 94% in experiment [6].
Regarding `O[C@H]1CC[C@H](Nc2nccc(-n3nnc4ccccc43)n2)CC1`, the inhibition in [7] is < 50%; in experiment [8], 95%; in experiment [9], < 50%; in [1], < 50%; in [2], < 50%; in [3] it was < 50%. Moreover, the inhibition in [4] was < 50%; in [5], < 50%; in [6] it was 94%.
With `CS(=O)(=O)CCCOc1cccc2c1ccn2-c1ccnc(N[C@H]2CC[C@H](C(=O)N3CCC(O)CC3)CC2)n1`, the inhibition in experiment [8] is > 85%.
